Results from ChEMBL document CHEMBL2384974, “Discovery and synthesis of novel 4-aminopyrrolopyrimidine Tie-2 kinase inhibitors for the treatment of solid tumors” (Bioorg Med Chem Lett, 2013).
≈ marks a conversion by molar mass, not a printed value. Each block holds one compound with its values, some of them ahead of it. Calls of active or inactive are those of the source. No cut-off for these calls is given here.

How the values were obtained:
[1] = Efflux ratio of permeability across basolateral to apical side over apical to basolateral side in human Caco2 cells expressing p-gp; assay type: ADME, cell-based; conditions: Caco-2
[2] = biological target: Epidermal growth factor receptor (Homo sapiens, UniProt P04626+P00533+Q15303+P21860); test: Inhibition of human EGFR extracellular domain/TIE2 intracellular domain transfected in mouse NIH/3T3 cells assessed as phosphotyrosine level preincubated for 60 mins followed by EGF stimulation by DELFIA assay; assay type: cell-based; conditions: nih3t3
Method in brief: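 NIH/3T3 fibroblasts stably transfected with a chimera of human EGFR extracellular domain and human Tie-2 intracellular domain. Cells were exposed to compound for 60 min, stimulated with EGF, then fixed. Phosphotyrosine was read with an Eu-labeled antibody by DELFIA. In washout runs, medium was replaced with fresh medium and cells were stimulated at set times.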

Angiopoietin-1 receptor [3] = biological target: T1, Angiopoietin-1 receptor (Homo sapiens, UniProt Q02763); test: Inhibition of GST-fused TIE2 (unknown origin) using poly[Glu:Tyr] as substrate assessed as phosphotyrosine level by ELISA
Method in brief: (§1)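 ELISA on poly-Glu-Tyr-coated plates using a GST-Tie-2 kinase fusion protein and 100 µM ATP. Phosphorylated product was detected with HRP-conjugated anti-phosphotyrosine monoclonal antibody (PY20). For reversibility, enzyme was preincubated with compound for 15 min before ATP was added. Kinetics were run with titrated ATP.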

[4] = Metabolic stability in rat liver microsomes assessed as hepatic extraction ratio; assay type: ADME, Microsome; conditions: read-out: ERH
C6 [5] = test: Antitumor activity against rat C6 cells lacking human TIE2 xenografted in mouse assessed as tumor growth inhibition at 10 mg/kg, po bid after 10 days relative to control; assay type: functional; conditions: C6, 240 h, read-out: TGI
Method in brief: (§2)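 Oral dosing once or twice daily at 10 or 33 mg/kg for 10 days in the C6 rat glioblastoma xenograft model. The C6 line was uninfected parental cells without human Tie-2. Read-out was percent tumor growth inhibition.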

[6] = Inhibition of cytochrome P450 (unknown origin); assay type: ADME, Homo sapiens
[7] = Volume of distribution at steady state in Sprague-Dawley rat at 0.164 mg/kg, iv; assay type: ADME, organism-based; set-up: dose 0.164 mg/kg, route intravenous; conditions: in vivo, read-out: Vdss
Method in brief: (§3)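 Male Sprague–Dawley rats, fed, given a single 0.164 mg/kg IV dose. Clearance, steady-state volume of distribution and half-life were derived from plasma levels.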

[8] = Clearance in Sprague-Dawley rat at 0.164 mg/kg, iv; assay type: ADME, organism-based; set-up: dose 0.164 mg/kg, route intravenous; conditions: in vivo; method in brief: as §3
[9] = Tmax in Sprague-Dawley rat at 4.2 mg/kg, po; assay type: ADME, organism-based; set-up: dose 4.2 mg/kg, route oral; conditions: in vivo
Method in brief: (§4)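 Ultrafasted Sprague–Dawley rats given 4.2 mg/kg as an oral suspension. Cmax, Tmax, hepatic extraction (Eh) and oral bioavailability were derived from systemic plasma levels.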

[10] = Permeability across basolateral to apical side in human Caco2 cells expressing p-gp; assay type: ADME, cell-based; conditions: Caco-2, read-out: permeability
C6 [11] = test: Antitumor activity against rat C6 cells lacking human TIE2 xenografted in mouse assessed as tumor growth inhibition at 10 mg/kg, po qd after 10 days relative to control; assay type: functional; conditions: C6, 240 h, read-out: TGI; method in brief: as §2
[12] = biological target: Epidermal growth factor receptor (Homo sapiens, UniProt P00533); test: Inhibition of EGFR (unknown origin)
[13] = Metabolic stability in human liver microsomes assessed as hepatic extraction ratio; assay type: ADME, Microsome; conditions: read-out: ERH
C6 [14] = test: Antitumor activity against rat C6 cells lacking human TIE2 xenografted in mouse assessed as tumor growth inhibition at 33 mg/kg, po bid after 10 days; assay type: functional, organism-based; set-up: dose 33 mg/kg; method in brief: as §2
[15] = biological target: Fibroblast growth factor receptor (Homo sapiens, UniProt P22607+P11362+P22455+P21802); test: Inhibition of FGFR (unknown origin); assay type: protein assay
Rattus norvegicus = test: Metabolic stability in Sprague-Dawley rat assessed as hepatic extraction at 4.2 mg/kg, po; assay type: ADME, organism-based; set-up: dose 4.2 mg/kg, route oral; conditions: in vivo; method in brief: as §4
[16] = Half life in Sprague-Dawley rat at 0.164 mg/kg, iv; assay type: ADME, organism-based; set-up: dose 0.164 mg/kg, route intravenous; conditions: in vivo; method in brief: as §3
[17] = Oral bioavailability in Sprague-Dawley rat at 4.2 mg/kg; assay type: ADME, organism-based; conditions: in vivo; method in brief: as §4
[18] = Cmax in Sprague-Dawley rat at 4.2 mg/kg, po; assay type: ADME, organism-based; set-up: dose 4.2 mg/kg, route oral; conditions: in vivo; method in brief: as §4
[19] = Solubility of the compound; assay type: physicochemical
Salmonella typhimurium = test: Mutagenic activity in Salmonella typhimurium by Ames assay; assay type: toxicity, organism-based; conditions: salmonella enterica subsp. enterica serovar typhimurium
[20] = biological target: Platelet-derived growth factor receptor beta (Homo sapiens, UniProt P09619); test: Inhibition of PDGFR (unknown origin)
[21] = biological target: Vascular endothelial growth factor receptor 2 (Homo sapiens, UniProt P35968); test: Inhibition of KDR (unknown origin)
Homo sapiens = organism: Homo sapiens; test: Inhibition of IKr (unknown origin)
[22] = biological target: Voltage-gated inwardly rectifying potassium channel KCNH2 (Homo sapiens, UniProt Q12809); test: Inhibition of human ERG
Mus musculus [23] = test: Inhibition of human TIE2 phosphorylation expressed in rat C6 cells xenografted in po dosed mouse; assay type: functional, organism-based
Method in brief: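 Ex vivo assay in C6 rat glioblastoma clones overexpressing human Tie-2 from a retroviral construct, after a single oral dose. Frozen tumors were homogenized in lysis buffer and lysates captured on antibody-coated plates, with HRP-labeled antibody detection. Plasma and tumor drug levels were measured by LC–MS.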

Mus musculus [24] = test: Toxicity in mouse xenografted with rat C6 cells lacking human TIE2 assessed as body weight loss at 10 to 33 mg/kg, po after 10 days; assay type: organism-based; set-up: dose 10-33 mg/kg, route oral; conditions: in vivo, 240 h
[25] = Mutagenic activity in micronucleus (unknown origin); assay type: ADME
C6 [26] = test: Antitumor activity against rat C6 cells lacking human TIE2 xenografted in mouse assessed as tumor growth inhibition at 33 mg/kg, po qd after 10 days relative to control; assay type: functional; conditions: C6, 240 h, read-out: TGI; method in brief: as §2
[27] = Permeability across apical to basolateral side in human Caco2 cells expressing p-gp; assay type: ADME, cell-based; conditions: Caco-2, read-out: permeability
Angiopoietin-1 receptor [28] = biological target: T1, Angiopoietin-1 receptor; test: Inhibition of TIE2 (unknown origin); method in brief: as §1
[29] = biological target: Tyrosine-protein kinase Lck (Homo sapiens, UniProt P06239); test: Inhibition of LCK (unknown origin)
[30] = biological target: Proto-oncogene tyrosine-protein kinase Src (Homo sapiens, UniProt P12931); test: Inhibition of SRC (unknown origin)

T1 sequence (Q02763 whole entry, the tested form may be a part): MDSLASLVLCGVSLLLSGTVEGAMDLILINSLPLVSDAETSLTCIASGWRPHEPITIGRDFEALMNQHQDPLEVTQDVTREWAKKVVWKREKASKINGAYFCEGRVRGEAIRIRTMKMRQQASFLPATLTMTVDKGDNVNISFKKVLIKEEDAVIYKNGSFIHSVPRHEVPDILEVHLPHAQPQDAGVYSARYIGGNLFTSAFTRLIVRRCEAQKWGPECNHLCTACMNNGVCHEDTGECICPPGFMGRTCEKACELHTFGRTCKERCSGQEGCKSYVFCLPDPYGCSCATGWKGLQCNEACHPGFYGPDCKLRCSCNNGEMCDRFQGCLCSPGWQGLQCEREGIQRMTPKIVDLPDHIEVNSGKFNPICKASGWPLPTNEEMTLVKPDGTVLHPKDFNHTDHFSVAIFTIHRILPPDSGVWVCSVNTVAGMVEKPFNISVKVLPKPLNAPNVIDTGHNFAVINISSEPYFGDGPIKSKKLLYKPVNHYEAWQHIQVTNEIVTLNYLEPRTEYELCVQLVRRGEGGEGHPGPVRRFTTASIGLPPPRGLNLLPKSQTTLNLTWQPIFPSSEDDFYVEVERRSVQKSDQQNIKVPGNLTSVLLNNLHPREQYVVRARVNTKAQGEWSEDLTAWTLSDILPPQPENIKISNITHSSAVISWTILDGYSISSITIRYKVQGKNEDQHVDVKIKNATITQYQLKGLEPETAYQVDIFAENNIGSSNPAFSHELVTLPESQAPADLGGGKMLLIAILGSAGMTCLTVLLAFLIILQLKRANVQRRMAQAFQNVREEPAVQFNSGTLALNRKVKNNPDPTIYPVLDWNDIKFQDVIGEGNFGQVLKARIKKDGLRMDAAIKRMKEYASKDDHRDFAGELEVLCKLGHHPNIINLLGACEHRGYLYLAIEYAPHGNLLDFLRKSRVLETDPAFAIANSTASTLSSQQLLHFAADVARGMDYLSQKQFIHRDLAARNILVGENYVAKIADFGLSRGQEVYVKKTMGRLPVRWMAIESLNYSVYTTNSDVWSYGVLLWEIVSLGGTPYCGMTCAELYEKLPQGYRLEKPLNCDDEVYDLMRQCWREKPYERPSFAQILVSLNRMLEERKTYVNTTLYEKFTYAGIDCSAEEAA
Chain of Vascular endothelial growth factor receptor 2 (P35968 whole entry): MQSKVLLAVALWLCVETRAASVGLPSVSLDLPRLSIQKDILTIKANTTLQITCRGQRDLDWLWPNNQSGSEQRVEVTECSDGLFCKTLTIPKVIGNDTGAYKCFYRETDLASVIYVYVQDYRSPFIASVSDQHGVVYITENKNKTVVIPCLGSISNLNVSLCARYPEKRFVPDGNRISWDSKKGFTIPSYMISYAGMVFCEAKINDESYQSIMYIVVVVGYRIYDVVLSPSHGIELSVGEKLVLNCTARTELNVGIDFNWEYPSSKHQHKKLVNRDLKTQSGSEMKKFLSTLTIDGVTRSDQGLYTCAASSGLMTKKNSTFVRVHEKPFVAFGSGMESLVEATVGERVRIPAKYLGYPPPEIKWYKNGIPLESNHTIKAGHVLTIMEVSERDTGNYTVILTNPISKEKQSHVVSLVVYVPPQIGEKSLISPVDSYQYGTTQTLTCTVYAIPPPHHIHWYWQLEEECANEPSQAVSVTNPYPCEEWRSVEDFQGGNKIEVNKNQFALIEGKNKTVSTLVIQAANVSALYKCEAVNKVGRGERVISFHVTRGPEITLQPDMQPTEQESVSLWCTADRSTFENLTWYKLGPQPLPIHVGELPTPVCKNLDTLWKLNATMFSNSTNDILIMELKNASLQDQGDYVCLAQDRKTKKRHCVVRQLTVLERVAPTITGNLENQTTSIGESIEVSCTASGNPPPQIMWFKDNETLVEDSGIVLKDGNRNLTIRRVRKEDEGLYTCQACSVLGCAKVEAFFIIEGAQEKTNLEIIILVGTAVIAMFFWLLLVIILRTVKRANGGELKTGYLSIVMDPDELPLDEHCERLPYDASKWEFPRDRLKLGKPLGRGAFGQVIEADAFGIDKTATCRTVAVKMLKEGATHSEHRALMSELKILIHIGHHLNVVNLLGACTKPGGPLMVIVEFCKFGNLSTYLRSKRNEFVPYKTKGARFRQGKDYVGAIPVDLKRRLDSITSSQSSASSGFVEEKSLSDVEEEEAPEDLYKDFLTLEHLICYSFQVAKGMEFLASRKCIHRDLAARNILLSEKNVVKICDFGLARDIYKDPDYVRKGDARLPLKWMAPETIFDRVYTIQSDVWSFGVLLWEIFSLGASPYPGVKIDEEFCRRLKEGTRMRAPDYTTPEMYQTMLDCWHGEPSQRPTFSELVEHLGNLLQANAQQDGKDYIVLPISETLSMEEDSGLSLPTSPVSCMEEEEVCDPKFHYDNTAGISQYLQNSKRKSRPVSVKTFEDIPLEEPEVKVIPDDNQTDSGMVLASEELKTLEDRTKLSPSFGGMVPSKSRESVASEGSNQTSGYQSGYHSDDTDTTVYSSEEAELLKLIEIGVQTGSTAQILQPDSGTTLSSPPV
Chain of Platelet-derived growth factor receptor beta (P09619 whole entry): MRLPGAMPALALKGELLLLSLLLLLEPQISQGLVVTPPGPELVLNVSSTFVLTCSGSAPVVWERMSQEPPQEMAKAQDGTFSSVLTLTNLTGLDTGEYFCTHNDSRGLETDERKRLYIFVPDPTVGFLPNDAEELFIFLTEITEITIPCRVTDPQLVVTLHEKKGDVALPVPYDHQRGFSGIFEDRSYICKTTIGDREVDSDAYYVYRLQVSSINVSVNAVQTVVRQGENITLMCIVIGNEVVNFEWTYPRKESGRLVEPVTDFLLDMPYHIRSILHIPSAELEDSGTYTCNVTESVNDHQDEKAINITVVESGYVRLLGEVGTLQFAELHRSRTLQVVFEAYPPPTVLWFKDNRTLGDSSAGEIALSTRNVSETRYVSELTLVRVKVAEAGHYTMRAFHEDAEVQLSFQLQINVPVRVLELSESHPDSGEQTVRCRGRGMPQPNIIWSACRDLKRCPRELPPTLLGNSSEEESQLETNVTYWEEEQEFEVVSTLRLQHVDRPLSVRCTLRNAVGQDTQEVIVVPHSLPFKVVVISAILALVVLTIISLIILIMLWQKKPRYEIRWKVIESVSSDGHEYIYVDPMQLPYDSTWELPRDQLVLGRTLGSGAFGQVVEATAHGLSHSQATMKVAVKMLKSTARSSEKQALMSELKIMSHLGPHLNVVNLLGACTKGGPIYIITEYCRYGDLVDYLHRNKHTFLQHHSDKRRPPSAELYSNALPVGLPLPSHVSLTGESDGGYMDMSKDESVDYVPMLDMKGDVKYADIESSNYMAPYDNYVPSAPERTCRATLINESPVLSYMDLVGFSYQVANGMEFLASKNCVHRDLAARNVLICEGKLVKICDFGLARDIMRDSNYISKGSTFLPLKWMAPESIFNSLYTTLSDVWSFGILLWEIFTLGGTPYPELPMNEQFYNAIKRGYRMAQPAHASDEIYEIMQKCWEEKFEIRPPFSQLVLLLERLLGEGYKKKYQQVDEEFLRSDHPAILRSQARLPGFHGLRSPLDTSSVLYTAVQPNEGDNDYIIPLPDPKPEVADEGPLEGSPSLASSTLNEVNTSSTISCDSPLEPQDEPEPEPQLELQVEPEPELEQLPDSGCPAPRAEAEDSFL
Chain of Epidermal growth factor receptor (Homo sapiens, UniProt P00533) (P00533 whole entry): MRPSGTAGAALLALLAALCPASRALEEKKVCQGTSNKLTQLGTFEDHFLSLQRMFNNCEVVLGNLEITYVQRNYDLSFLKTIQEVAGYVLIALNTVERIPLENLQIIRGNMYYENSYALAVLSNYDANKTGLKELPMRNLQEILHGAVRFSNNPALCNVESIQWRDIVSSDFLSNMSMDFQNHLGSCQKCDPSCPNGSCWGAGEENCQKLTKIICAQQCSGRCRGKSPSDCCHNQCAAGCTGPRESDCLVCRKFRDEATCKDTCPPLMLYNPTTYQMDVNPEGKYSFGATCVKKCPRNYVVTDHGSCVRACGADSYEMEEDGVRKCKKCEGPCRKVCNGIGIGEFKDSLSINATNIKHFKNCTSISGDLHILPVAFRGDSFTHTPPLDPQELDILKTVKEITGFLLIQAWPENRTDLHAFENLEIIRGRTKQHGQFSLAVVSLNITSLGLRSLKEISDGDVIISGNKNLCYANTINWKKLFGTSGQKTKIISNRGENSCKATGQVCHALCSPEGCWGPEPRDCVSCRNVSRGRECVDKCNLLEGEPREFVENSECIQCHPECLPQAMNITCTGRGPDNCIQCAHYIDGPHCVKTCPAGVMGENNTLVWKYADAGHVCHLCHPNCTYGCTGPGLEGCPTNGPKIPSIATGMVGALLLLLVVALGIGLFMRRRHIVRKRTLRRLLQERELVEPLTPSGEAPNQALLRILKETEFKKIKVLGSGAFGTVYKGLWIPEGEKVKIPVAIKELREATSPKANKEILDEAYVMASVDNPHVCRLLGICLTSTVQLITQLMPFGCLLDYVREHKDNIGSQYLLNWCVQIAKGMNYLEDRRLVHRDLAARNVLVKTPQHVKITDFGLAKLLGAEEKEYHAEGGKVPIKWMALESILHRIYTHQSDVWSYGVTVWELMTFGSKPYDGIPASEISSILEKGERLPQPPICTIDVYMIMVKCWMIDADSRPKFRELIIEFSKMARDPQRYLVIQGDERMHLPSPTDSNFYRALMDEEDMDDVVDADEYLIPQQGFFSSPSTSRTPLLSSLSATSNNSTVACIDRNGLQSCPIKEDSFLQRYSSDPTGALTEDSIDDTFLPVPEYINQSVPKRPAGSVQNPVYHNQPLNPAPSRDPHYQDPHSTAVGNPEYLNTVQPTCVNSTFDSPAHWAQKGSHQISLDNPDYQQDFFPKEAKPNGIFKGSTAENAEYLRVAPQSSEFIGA

efflux ratio [1]: 9.4
IC50 [2]: 0.69 nM
IC50 (Angiopoietin-1 receptor [3]): 8.8 nM
hepatic extraction ratio [4]: 0.69
Compound: COc1ccc(C)cc1NC(=O)Nc1cccc(C(=O)c2cn(C3CCCC3)c3ncnc(N)c23)c1

IC50 [6]: > 3000 nM
Vd [7]: 0.9 L/kg
clearance [8]: 38 mL/min/kg
Tmax [9]: 45 min
Papp B→A [10]: 9.5 ×10⁻⁶ cm/s
IC50 [12]: > 10000 nM
hepatic extraction ratio [13]: 0.46
IC50 [15]: > 10000 nM
Stability (Rattus norvegicus): 27 mL/min/kg
half-life [16]: 24 min
bioavailability [17]: 100%
efflux ratio [1]: 1.5
Cmax [18]: 1720 ng/mL
solubility [19]: 35 µg/mL (≈ 78 µM)
IC50 [20]: 1400 nM
IC50 [21]: > 10000 nM
hepatic extraction ratio [4]: 0.52
Compound: CC(C)n1cc(C(=O)c2cccc(NC(=O)Nc3ccc(Cl)cc3)c2)c2c(N)ncnc21
inhibition in vivo at 10 mg/kg (C6 [5]): 70%
inhibition in vivo at 10 mg/kg (C6 [11]): 40%
TGI (C6 [14]): Active
Activity (Salmonella typhimurium): Non-toxic
IC20 (Homo sapiens): 1000 nM
inhibition (INH) [22]: Active
inhibition (Mus musculus [23]): Active
Activity (Mus musculus [24]): Non-toxic
Activity [25]: Toxic
inhibition in vivo at 33 mg/kg (C6 [26]): 60%

IC50 (Angiopoietin-1 receptor [3]): > 10000 nM
Compound: Nc1ncnc2c1c(Cc1cccc(NS(=O)(=O)c3c(F)cccc3F)c1)cn2C1CCCC1

efflux ratio [1]: 9.2
IC50 [2]: 0.89 nM
IC50 (Angiopoietin-1 receptor [3]): 12 nM
hepatic extraction ratio [4]: 0.8
Compound: Cc1ccc(F)c(NC(=O)Nc2cccc(C(=O)c3cn(C4CCCC4)c4ncnc(N)c34)c2)c1

IC50 [2]: 518 nM
IC50 (Angiopoietin-1 receptor [3]): 568 nM
hepatic extraction ratio [4]: 0.69
Compound: Nc1ncnc2c1c(-c1nc3ccc(NS(=O)(=O)c4c(F)cccc4F)cc3[nH]1)cn2C1CCCC1

efflux ratio [1]: 17
IC50 [2]: 4.6 nM
IC50 (Angiopoietin-1 receptor [3]): 45 nM
hepatic extraction ratio [4]: 0.7
Compound: Nc1ncnc2c1c(C(=O)c1cccc(NC(=O)Nc3ccc(Cl)cc3)c1)cn2C1CCCC1

efflux ratio [1]: 1.9
IC50 [2]: 1.2 nM
Compound: Nc1ncnc2c1c(C(=O)c1cccc(NC(=O)Nc3ccc(Cl)cc3Cl)c1)cn2C1CCCC1

IC50 [2]: 769 nM
IC50 (Angiopoietin-1 receptor [3]): 745 nM
Compound: Nc1ncnc2c1c(C(=O)c1ccc(NS(=O)(=O)c3c(F)cccc3F)cc1)cn2C1CCCC1

efflux ratio [1]: 4.7
IC50 [2]: 253 nM
IC50 (Angiopoietin-1 receptor [3]): 423 nM
Compound: Nc1ncnc2c1c(C(=O)c1cccc(NS(=O)(=O)c3c(F)cccc3F)c1)cn2C1CCCC1

efflux ratio [1]: 3.2
IC50 [2]: 112 nM
IC50 (Angiopoietin-1 receptor [3]): 241 nM
hepatic extraction ratio [4]: 0.9
Compound: Nc1ncnc2c1c(-c1nc3ccc(NC(=O)Nc4c(F)cccc4F)cc3[nH]1)cn2C1CCCC1

efflux ratio [1]: 3.5
IC50 [20]: > 5000 nM
IC50 [21]: 3100 nM
Papp A→B [27]: 7.7 ×10⁻⁶ cm/s
IC50 [2]: 67 nM
IC50 (Angiopoietin-1 receptor [3]): 361 nM
hepatic extraction ratio [4]: 0.83
Compound: Nc1ncnc2c1c(C(=O)c1cccc(NC(=O)Nc3c(F)cccc3F)c1)cn2C1CCCC1

IC50 [2]: 254 nM
IC50 (Angiopoietin-1 receptor [3]): 345 nM
Compound: Nc1ncnc2c1c(C(=O)c1ccc(NC(=O)Nc3c(F)cccc3F)cc1)cn2C1CCCC1

IC50 (Angiopoietin-1 receptor [28]): 137 nM
IC50 [29]: > 3000 nM
IC50 [21]: > 3000 nM
IC50 [30]: > 3000 nM
Compound: COc1cc(-c2cn([C@H]3CC[C@H](N4CCN(C)CC4)CC3)c3ncnc(N)c23)ccc1NS(=O)(=O)c1ccccc1
